Results from ChEMBL document CHEMBL4024749, “Discovery of 3,5-Diphenyl-4-methyl-1,3-oxazolidin-2-ones as Novel, Potent, and Orally Available Δ-5 Desaturase (D5D) Inhibitors” (J Med Chem, 2017).
pIC50: −log10 of the molar value.

How the values were obtained:
[1] = Drug metabolism in mouse hepatocytes assessed as 5-(4-fluorophenyl)-4-hydroxy-3-(3-methoxyphenyl)oxazolidin-2-one formation by LC-MS/MS analysis; assay type: ADME, cell-based, Hepatocyte
Method in brief: (§1)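 Human or mouse hepatocytes incubated with compound; metabolites identified by LC/MS/MS and formation ratio (%) calculated as metabolite UV peak area after incubation over parent peak area before incubation × 100, assuming equal extinction coefficients.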

[2] = Drug metabolism in mouse hepatocytes assessed as 3-(5-(4-fluorophenyl)-4-hydroxy-2-oxooxazolidin-3-yl)phenyl hydrogen sulfate formation by LC-MS/MS analysis; assay type: ADME, cell-based, Hepatocyte; method in brief: as §1
Liver [3] = assay: Drug metabolism in mouse liver assessed as 5-(4-fluorophenyl)-4-hydroxy-3-(3-methoxyphenyl)oxazolidin-2-one formation at 488 mg/kg/day, po by LC-MS/MS analysis; assay type: ADME, organism-based; settings: in vivo
Method in brief: (§2)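 Mice given compound orally as dietary admixture at 488 mg kg−1 day−1; liver concentrations of parent and metabolites determined by LC/MS/MS, metabolites quantified assuming extinction coefficient equal to parent.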

Liver [4] = assay: Drug metabolism in mouse liver assessed as (2S,3S,4S,5R,6S)-6-(5-(4-fluorophenyl)-3-(3-methoxyphenyl)-2-oxooxazolidin-4-yloxy)-3,4,5-trihydroxytetrahydro-2H-pyran-2-carboxylic acid formation at 488 mg/kg/day, po by LC-MS/MS analysis; assay type: ADME, organism-based; settings: in vivo; method in brief: as §2
[5] = Drug metabolism in human hepatocytes assessed as 5-(4-fluorophenyl)-4-hydroxy-3-(3-methoxyphenyl)oxazolidin-2-one formation by LC-MS/MS analysis; assay type: ADME, cell-based, Hepatocyte; method in brief: as §1
Liver [6] = assay: Drug metabolism in mouse liver assessed as 5-(4-fluorophenyl)-3-(3-hydroxyphenyl)oxazolidin-2-one formation at 488 mg/kg/day, po by LC-MS/MS analysis; assay type: ADME, organism-based; settings: in vivo; method in brief: as §2
[7] = Drug stability in human hepatocytes by LC-MS/MS analysis; assay type: ADME, cell-based, Hepatocyte
Liver [8] = assay: Drug metabolism in mouse liver assessed as (2S,3S,4S,5R,6S)-6-(3-(5-(4-fluorophenyl)-2-oxooxazolidin-3-yl)phenoxy)-3,4,5-trihydroxytetrahydro-2H-pyran-2-carboxylic acid formation at 488 mg/kg/day, po by LC-MS/MS analysis; assay type: ADME, organism-based; settings: in vivo; method in brief: as §2
[9] = Drug stability in mouse hepatocytes by LC-MS/MS analysis; assay type: ADME, cell-based, Hepatocyte
[10] = Drug metabolism in mouse hepatocytes assessed as 5-(4-fluorophenyl)-3-(3-hydroxyphenyl)oxazolidin-2-one formation by LC-MS/MS analysis; assay type: ADME, cell-based, Hepatocyte; method in brief: as §1
[11] = biological target: Acyl-CoA (8-3)-desaturase (Rattus norvegicus, UniProt Q920R3); assay: Displacement of [3H]T-3364366 from D5D in rat liver microsomal membrane preincubated for 15 mins followed by radioligand addition measured after 150 mins by TopCount microscintillation counting assay; assay type: cell membranes
Method in brief: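 Rat liver microsome fraction (30 μg/well) preincubated 15 min with test compound at room temperature in 10 mM Tris-HCl pH 7.5, 100 mM KCl, 10 mM NaF buffer, 200 μL/well; bound ligand trapped on GF/C filters, washed 5× with ice-cold buffer, counted by scintillation. Nonspecific binding with 10 μM unlabeled T-3364366; IC50 from three-parameter logistic fit.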

Liver [12] = assay: Drug metabolism in mouse liver assessed as 3-(5-(4-fluorophenyl)-2-oxooxazolidin-3-yl)phenyl hydrogen sulfate formation at 488 mg/kg/day, po by LC-MS/MS analysis; assay type: ADME, organism-based; settings: in vivo; method in brief: as §2
Liver [13] = assay: Drug metabolism in mouse liver assessed as 3-(5-(4-fluorophenyl)-4-hydroxy-2-oxooxazolidin-3-yl)phenyl hydrogen sulfate formation at 488 mg/kg/day, po by LC-MS/MS analysis; assay type: ADME, organism-based; settings: in vivo; method in brief: as §2
[14] = Drug metabolism in human hepatocytes assessed as 3-(5-(4-fluorophenyl)-4-hydroxy-2-oxooxazolidin-3-yl)phenyl hydrogen sulfate formation by LC-MS/MS analysis; assay type: ADME, cell-based, Hepatocyte; method in brief: as §1
[15] = biological target: Acyl-CoA (8-3)-desaturase (Homo sapiens, UniProt O60427); assay: Inhibition of D5D in human HepG2 cells assessed as [14C]AA formation from [14C]DGLA preincubated for 30 mins followed by [14C]eicosatrienoic acid addition measured after 3 hrs by TLC analysis; assay type: cell-based
Method in brief: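 HepG2 plated at 1 × 10^5 cells/well, cultured overnight in DMEM/10% FBS, PBS-washed, then preincubated 30 min at 37 °C with compound in DMEM with penicillin/streptomycin and 0.3% BSA. 0.1 μCi [14C]eicosatrienoic acid added and cells incubated 3 h at 37 °C; lipids saponified overnight at 55 °C with NaOH, acidified, extracted with chloroform/MeOH, separated by TLC.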

Chain of Acyl-CoA (8-3)-desaturase (Rattus norvegicus, UniProt Q920R3) (Q920R3 whole entry): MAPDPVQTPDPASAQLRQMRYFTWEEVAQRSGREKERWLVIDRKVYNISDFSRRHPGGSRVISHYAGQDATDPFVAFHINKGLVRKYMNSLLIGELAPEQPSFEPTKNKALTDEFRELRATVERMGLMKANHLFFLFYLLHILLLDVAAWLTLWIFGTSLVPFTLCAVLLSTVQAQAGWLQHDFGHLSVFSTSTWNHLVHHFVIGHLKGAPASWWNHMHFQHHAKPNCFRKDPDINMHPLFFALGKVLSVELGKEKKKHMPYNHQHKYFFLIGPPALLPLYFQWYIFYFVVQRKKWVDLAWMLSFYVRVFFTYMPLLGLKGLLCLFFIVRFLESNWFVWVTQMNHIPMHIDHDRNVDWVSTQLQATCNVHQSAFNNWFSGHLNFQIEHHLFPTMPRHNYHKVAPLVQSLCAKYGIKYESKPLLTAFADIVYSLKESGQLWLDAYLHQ
Chain of Acyl-CoA (8-3)-desaturase (Homo sapiens, UniProt O60427) (O60427 whole entry): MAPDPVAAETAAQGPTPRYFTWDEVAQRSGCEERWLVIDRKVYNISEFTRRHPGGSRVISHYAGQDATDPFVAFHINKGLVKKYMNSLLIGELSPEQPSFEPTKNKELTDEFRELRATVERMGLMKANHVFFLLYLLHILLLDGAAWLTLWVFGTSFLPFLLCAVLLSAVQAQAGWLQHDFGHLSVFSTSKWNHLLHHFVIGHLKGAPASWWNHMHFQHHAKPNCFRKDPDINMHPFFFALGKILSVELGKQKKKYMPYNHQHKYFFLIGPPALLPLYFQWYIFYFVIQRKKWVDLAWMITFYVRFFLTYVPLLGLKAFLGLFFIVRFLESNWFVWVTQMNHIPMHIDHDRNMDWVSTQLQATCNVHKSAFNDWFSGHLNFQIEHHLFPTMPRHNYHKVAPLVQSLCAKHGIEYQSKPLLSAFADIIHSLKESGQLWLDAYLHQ

- Drug metabolism [1]: Metabolite_Notdetected
- Drug metabolism [2]: Metabolite_Notdetected
- Drug metabolism (Liver [3]): 0.25 to 0.65 µg/g
- Drug metabolism (Liver [4]): Metabolite_Notdetected
- Drug metabolism [5]: Metabolite_Notdetected
- Drug metabolism (Liver [6]): 0.51 to 1.21 µg/g
- Stability [7]: 22.5%
- Drug metabolism (Liver [8]): 0.83 to 2.5 µg/g
- Stability [9]: 2.3%
- Drug metabolism [10]: Metabolite_Notdetected
- pIC50 [11]: 8.07
- Drug metabolism (Liver [12]): 4.41 to 12.9 µg/g
- Drug metabolism (Liver [13]): 0.48 to 1.78 µg/g
- Drug metabolism [14]: Metabolite_Notdetected
- pIC50 [15]: 8.39
SMILES: COc1cccc(N2CC(c3ccc(F)cc3)OC2=O)c1 (racemic)
